Compound activity as filed in PubChem.
Compounds with a hit are over-represented: about 2.5% of the library has one in this group of screens.
SENP6 block – inhibitors of human SENP6 protease | AID 2599 | Q9GZR1 | 1.8% of 330,000 active | Recombinant SENP6 catalytic domain, aminoluciferin luminescence | inhibition, % at 10 µM;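 active = inhibition above about 50% at the single tested dose, limit read from the data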;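 note: plate controls were DMSO wells with enzyme for no effect and DMSO wells lacking enzyme for full effect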
SENP8 block-1 – blocks the human protease SENP8 | Q96LD8 | inhibition, % at 10 µM | purified SENP8, Z-RLRGG-aminoluciferin cleavage, luminescence | AID 2540 | 1.2% of 330,000 active; in the data active = inhibition above about 50%
SENP7 inh – SENP7 protease inhibition | Q9BQF6 | recombinant SENP7, Z-RLRGG-aminoluciferin luminescence, 40 min | inhibition, % at 5 µM | 1.5% of 330,000 active;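 active = inhibition above about 50% at the single test dose, limit read from the data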;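 note: plate controls were DMSO with enzyme for no effect and no enzyme buffer wells for full effect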
Target sequence (Q9BQF6 706-1050 limits assumed): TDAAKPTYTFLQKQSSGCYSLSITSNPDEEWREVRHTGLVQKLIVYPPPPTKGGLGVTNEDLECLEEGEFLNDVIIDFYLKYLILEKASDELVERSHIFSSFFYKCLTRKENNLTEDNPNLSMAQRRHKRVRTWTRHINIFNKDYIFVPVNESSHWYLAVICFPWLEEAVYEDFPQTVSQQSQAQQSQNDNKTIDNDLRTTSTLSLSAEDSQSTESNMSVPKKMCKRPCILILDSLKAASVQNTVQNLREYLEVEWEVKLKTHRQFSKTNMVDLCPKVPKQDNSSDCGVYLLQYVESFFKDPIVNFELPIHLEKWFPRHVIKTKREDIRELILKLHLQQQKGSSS
SENP8 block-2 – blocks human SENP8 cleavage of Nedd8 substrate; recombinant SENP8, Nedd8 substrate fluorescence; inhibition, % at 20 µM; 0.64% of 360,000 active; AID 602440; in the data active = inhibition mostly above about 40%, no sharp cut-off; inactive = mostly below about 27%
SENP1 FRET inh – blocks the human SENP1 SUMO protease catalytic domain; Q9P0U3; recombinant SENP1 catalytic domain, CyPet-SUMO1-YPet FRET cleavage; inhibition, % at 10 µM; 0.21% of 360,000 active; AID 624204;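 active = inhibition at least 30% at 10 µM, raw YFP signal under a set limit, fluorescence ratio 0.5 to 1.5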;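 note: 0% = enzyme with DMSO and 100% = no enzyme wells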
Target sequence (Q9P0U3 419-644 limits assumed): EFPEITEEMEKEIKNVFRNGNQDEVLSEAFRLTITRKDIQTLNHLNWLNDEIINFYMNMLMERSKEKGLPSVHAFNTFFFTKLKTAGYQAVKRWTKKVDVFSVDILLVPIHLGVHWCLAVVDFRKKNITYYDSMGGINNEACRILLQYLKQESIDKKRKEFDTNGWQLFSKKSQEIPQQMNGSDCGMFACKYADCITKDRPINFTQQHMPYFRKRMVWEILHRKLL
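Test system: recombinant human SENP1 catalytic domain, His6-tagged / Medium: pH 8 Tris buffer with EDTA, NaCl, BME, BSA, NP40, catalase / Also added: SUMO1 FRET substrate flanked by Cypet and Ypet, 25 nM / Times: 50 min reaction at room temperature / Signal: FRET, CFP and YFP emission / Control set: no-enzyme low control and enzyme-plus-DMSO high control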
SENP8 conf – SENP8 (human) inhibition, single concentration confirmation | purified SENP8, Nedd8-AMC/pro-Nedd8 cleavage fluorescence, 30 min | shares compounds with SENP8 block-2 | inhibition, % at 25 µM | 15% of 1,400 active; in the data active = inhibition mostly above about 39%, no sharp cut-off; inactive = mostly below about 34%
Numbers without * were called inactive; i = inactive; . = no result shown.

SMILES | SENP6 block | SENP8 block-1 | SENP7 inh | SENP8 block-2 | SENP1 FRET inh | SENP8 conf
CC1(c2ccccc2)CC(C)(C)n2c(O)c(C3=NC(=S)NC3=O)c3cccc1c32 (centres undefined) | -7 | -1 | 3 | 50* | 2 | 16
O=C1C(C=NCc2ccncc2)=C(O)c2ccccc21 | 2 | -6 | -9 | 8 | 3 | .
COc1ccc(NC(=O)C2CC(=O)N/C(=N/NC(=O)c3ccc(Cl)cc3)S2)cc1 (centres undefined) | 7 | -2 | 12 | 40* | 2 | 9
Cc1ccc(NC(=O)c2ccc(CN3CCc4ccccc4C3)cc2)cc1 | 21 | 6 | 12 | 71* | -1 | 29
Cc1cccc(NC(=O)CCS(=O)(=O)c2cccc3nsnc23)c1C | -10 | 6 | 6 | 41* | 3 | 15
O=C1CCC(C(=O)O)N1 (centres undefined) | -16 | 3 | -2 | 52* | 2 | 17
CCOc1ccc(CCNC(=O)C(C)n2nc(C)n3c(cc4occc43)c2=O)cc1OCC (centres undefined) | -21 | -13 | -3 | 42* | -1 | 13
O=C(CSc1nc2ccccc2c(=O)n1-c1cccc(C(F)(F)F)c1)NC1CC1 | 32 | -10 | 1 | 16 | 1 | .
CC(=O)c1cnc2cc(-c3ccccc3)nn2c1C | -12 | -15 | -5 | -277 | -3 | .
O=C(NC1CCCCC1)c1ccc(-c2cccc([N+](=O)[O-])c2)o1 | -2 | 2 | -9 | 2 | 2 | .
CCOC(=O)c1cc([N+](=O)[O-])cc([N+](=O)[O-])c1Sc1ncnc2nc[nH]c12 | . | . | . | 63* | 1 | 34
CCOc1cc(C(=S)N2CCOCC2)cc(Br)c1OS(=O)(=O)c1ccccc1 | -8 | 6 | -6 | 42* | 1 | 66*
COc1ccc(CN(C)C(=O)/C=C/c2ccc(S(=O)(=O)N3CCCCCC3)cc2)cc1 | -8 | -4 | -16 | 20 | 2 | .
COc1ccccc1C(=O)Nc1nnc(-c2ccccc2)s1 | 4 | -11 | -7 | -121 | 0 | .
CCN1CCN(C(=O)C(C)Nc2cc(Cl)c(OC)cc2OC)CC1 (centres undefined) | 40 | 3 | 9 | 44* | 2 | 13
Cc1cc2nn(-c3ccc(Cl)cc3)nc2cc1N | 9 | 9 | 4 | -289 | -23 | .
O=C(Cc1cc(=O)[nH][nH]1)N/N=C/C=C/c1ccccc1 | 4 | 1 | 4 | 44* | 0 | 34
O=C(c1ccccc1)c1ccccc1 | 0 | -5 | 1 | 61* | 3 | 7
CCOC(=O)c1nn(-c2ccccc2)c(=O)c2c(NC(C)=O)scc12 | -14 | 6 | -5 | -109 | -4 | .
CCOC(=O)N1CCC(Nc2ccc(N3C(=O)C4CCCCC4C3=O)cc2[N+](=O)[O-])CC1 (centres undefined) | -22 | 1 | 8 | 38* | 3 | 22
O=C(Nc1cccnc1)c1ccc(CN2CCc3ccccc3C2)cc1 | -14 | -9 | -4 | 51* | -4 | 34
Cn1c(COc2ccccc2)nnc1SCC(=O)NC1CCCC1 | 7 | -4 | 4 | 11 | 1 | .
CC(=O)Nc1c(-c2cc(=O)oc3cc(C)ccc23)oc2ccccc12 | -20 | -11 | -5 | -287 | -10 | .
CN1CCN(NC(=O)c2cccc(Br)c2)CC1 | 4 | -7 | 12 | 20 | 1 | .
O=C(O)c1ccc(N/N=C/C=C/c2ccc([N+](=O)[O-])o2)cc1 | 27 | -7 | 6 | 45* | 78* | 28
SMILES | SENP6 block | SENP8 block-1 | SENP7 inh | SENP8 block-2 | SENP1 FRET inh | SENP8 conf
O=C(CCNS(=O)(=O)c1ccccc1)N1CCN(c2ccccc2F)CC1 | 3 | 6 | -5 | -8 | 2 | .
CCCCCC[n+]1ccccc1/C=C/c1ccc(N(C)C)cc1 | . | . | . | 34 | 31 | .
Clc1nc2c(ccc3ccccc32)[nH]1 | -14 | -5 | 0 | 18 | 2 | .
COc1ccc(Cl)cc1NC(=O)NN1CCN(C)CC1 | 9 | 0 | 12 | 6 | 0 | .
COc1ccc(C(=O)C(CCCCC(CN(C)C)C(=O)c2ccc(OC)cc2)CN(C)C)cc1 (centres undefined) | -10 | 0 | -1 | 42* | 1 | 12
Nc1nc(NCCN2CCOCC2)nc(NCc2ccccc2)c1[N+](=O)[O-] | 0 | 3 | 0 | 29 | 3 | .
Nc1nc2ccc(-c3nc4ccccc4o3)cc2s1 | 50 | 37 | 35 | i | -25 | .
COc1ccccc1C(CC(N)=O)c1ccco1 (centres undefined) | -6 | 6 | -8 | 5 | -2 | .
Cc1ccc(NC(=O)CSc2nnc(NC(=O)c3ccco3)s2)cc1 | 14 | 0 | 11 | -24 | 1 | .
CCOC(=O)COc1ccc(/C=C2/SC(=Nc3ccccc3)N(Cc3cccnc3)C2=O)cc1OC | -2 | -1 | 8 | 43* | -1 | 19
CC1(O)c2ccccc2C(=O)N1Cc1ccccc1 (centres undefined) | -4 | 3 | 3 | 6 | 9 | .
CCOC(=O)c1cccc(NC(=O)c2ccccc2C)c1 | -9 | -6 | 8 | -6 | 1 | .
COc1ccc(OS(=O)(=O)c2c(C)noc2C)cc1 | -4 | -1 | 4 | 48* | 2 | 16
CCOc1cc(CNc2ccc(OC)cc2)cc(Br)c1OCC(=O)NC(C)(C)C | 8 | 8 | 2 | 47* | 1 | 24
Cc1cccc(-c2oc3ccccc3c2C#CCCO)c1 | -11 | -13 | -6 | -458 | 1 | .
O=Cc1cc(N=Nc2ccccc2Cl)ccc1O | 47 | 47 | -1 | 39 | 6 | .
Cc1cccc(NC(=O)c2ccc3nccnc3c2)c1C | -2 | -2 | 6 | 8 | 0 | .
COc1ccc(O)cc1 | -1 | 7 | -2 | 48* | 3 | 6
COc1ccc(/C=C(/NC(=O)c2ccco2)C(=O)N2CCCCCC2)cc1OC | -14 | -10 | 16 | -5 | -1 | .
N#C/C(=C\c1ccc(O)c([N+](=O)[O-])c1)c1nc2ccccc2s1 | . | . | . | 54* | 32* | 42*
CSCC[C@H](N)C(=O)N1CCC(C(=O)N[C@H](C(=O)NCc2ccccc2F)C(C)C)CC1 | -5 | -3 | -4 | 48* | 0 | -6
O=C1CCCC2=C1C1(O)C(=O)c3ccccc3C1(O)O2 (centres undefined) | 21 | 12 | 28 | 51* | 2 | 89*
Cc1cc2ccccn2c1C(=O)c1ccc(NN)c([N+](=O)[O-])c1 | 4 | 4 | 5 | 42* | 5 | 11
